STAT3 inh – reduces IL-6 driven STAT3 reporter signal; U3A cells, IL-6 STAT3-luciferase reporter, luminescence; host cell line lacks STAT1; 190,000 tested, 0.89% active; AID 862; inhibition, % at 5.5 µM;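 active = inhibition above the mean inhibition across all screened compounds plus 3 SD, cut at about 44% in these data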;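 note: 0% = DMSO only wells and 100% = 100 µM nifuroxazide control wells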
STAT3 activator – activators of IL-6 induced STAT3 signaling. 190,000 tested, 0.91% active. U3A cells, IL-6 STAT3-luciferase reporter, luminescence; 100% = signal with IL-6 EC80 alone. activation (% of control), % at 5.6 µM. AID 871;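 active = activation above the screen-wide mean of compound activation plus 3 SD, cut at about 130% in these data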;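 note: 0% = background luminescence of wells with medium and substrate only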
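system = STAT3-luciferase reporter U3A cells | reagent = IL-6 stimulus at 33 ng/mL final | timing = 1 h compound pre-exposure, 6 h IL-6 stimulation, 37 °C | measured by = luminescence | evaluation = % activation versus median of IL-6-stimulated wells | control set = IL-6-only wells as 100% reference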
NF-kB expr up – compounds increasing NF-kB expression in human neuronal cells. NF-kB reporter expression; active compounds read high. fold change at 12.5 µM. 190,000 tested, 1.6% active; in the data active = fold change above about 3.3
STAT1 blocker – STAT1 signaling inhibition; 200,000 tested, 0.35% active; AID 920; inhibition, % at 5.5 µM; NIH 3T3 STAT1-luciferase reporter, IFN-gamma, luminescence;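 active = inhibition above a set limit, the mean inhibition across all tested compounds plus 3 SD, cut at about 34% in these data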;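 note: 0% = IFN-gamma with DMSO and 100% = IFN-gamma with 300 µM nifuroxazide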
STAT1 act – increases IFN-gamma driven STAT1 reporter signal. activation (% of control), % at 5.5 µM. NIH 3T3 STAT1-luciferase reporter, luminescence; 100% = IFN-gamma alone, no compound. 200,000 tested, 2.6% active;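 active = activation above the screen-wide mean activation plus 3 SD, cut at about 130% in these data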;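 note: raw ratio to IFN-gamma control signal so 100% means no change and 0% no light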
APP 5'UTR act – activates APP 5'UTR luciferase reporter; SH-SY5Y APP 5'UTR luciferase reporter, luminescence; zero percent = DMSO vehicle wells; 190,000 tested, 1% active; AID 1276; activation, % at 2 µM;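 active = activation above a set limit, based on mean plus 3 SD of controls, cut at about 140% in these data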
STAT1 activ conf – confirmation of STAT1 signaling activators. shares compounds with STAT1 act. NIH 3T3 STAT1-luciferase reporter, IFN-gamma potentiation, luminescence; 100% = IFN-gamma EC80 alone, no compound. activation (% of control), % at 5.7 µM. 1,200 tested, 97% active. AID 1262;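 active = activation above a set limit carried over from the earlier primary STAT1 screen, cut at about 140% in these data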;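 note: simple ratio to median IFN-gamma plus DMSO wells so 0% means no light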
NFkB act – counter-screen for STAT1 activators: NF-kappaB activation. 1,200 tested, 43% active. activation (% of control), % at 5.7 µM. shares compounds with STAT1 act. HEK293T NF-kB luciferase reporter, TNF-alpha stimulated, luminescence; 100% = TNF-alpha with vehicle only;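 active = activation above the mean of solvent-only control wells plus 3 SD, set per campaign, cut at about 130% in these data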;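 note: TNF-alpha given at a submaximal dose yielding about 80% of full reporter signal; values are well signal over median control so 100% means no change and 0% no light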
STAT3 act STAT1c – counter-screen for STAT1 activators: human STAT3 activation; shares compounds with STAT1 act; U3A cells STAT3-luciferase reporter, IL-6, luminescence; cells lack STAT1; 100 = IL-6 alone, no compound effect; activation (% of control), % at 5.7 µM; 1,200 tested, 46% active; AID 1316;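 active = activation above the solvent-only control well mean plus 3 SD, set per plate batch, cut at about 110% in these data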;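 note: 0% = no luminescence and 100% = median IL-6 plus DMSO wells; higher means more STAT3 reporter activation so hits are non-selective activators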
An asterisk follows results filed as active; · = not tested or not shown. Hits are enriched below; roughly 5.1% of the tested compounds scored in any of these assays.

SMILES	STAT3 inh	STAT3 activator	NF-kB expr up	STAT1 blocker	STAT1 act	APP 5'UTR act	STAT1 activ conf	NFkB act	STAT3 act STAT1c
CCOC(=O)C1CCN(S(=O)(=O)c2ccc(C)c(C)c2)CC1	-0.9	103.7	1.01	3.2	95.9	-0.1	·	·	·
CCOC(=O)/C(C#N)=C/c1cc(C)n(-c2ccccc2)c1C	28.9	76.6	1.19	-41.4	164.6*	153.2*	255.1*	115.1	105.4
Cc1ccc(S(=O)(=O)n2nc(C)cc2C)cc1	7.2	94.1	1.28	-1.4	101.3	-10.5	·	·	·
S=C(c1ccc(-c2ccc(Cl)cc2)o1)N1CCCCC1	12.5	96.7	4.86*	-86.8	180.7*	184.3*	221.9*	137.6*	114.9*
O=C(O)CCC(=O)N1CCN(c2nc3ccccc3s2)CC1	3.9	98.4	1.16	-6.7	106.2	4.4	·	·	·
CCOC(=O)c1sc(N/N=C/c2ccccc2)nc1C	-11.4	110.6	2.63	-56.5	151.9*	133.8	182.7*	133.7*	107.2
Cc1c(-c2nc(N)nc(Nc3ccc(F)cc3)n2)oc2ccccc12	0.5	102.1	3.33*	-64.9	155.9*	151.7*	183.0*	142.2*	106.2
Clc1ccc(CN2CCN(c3ncnc4scc(-c5cccs5)c34)CC2)cc1	13.2	91.7	0.8	0.1	99.9	21.9	·	·	·
Cc1cc(C)cc(-n2nnnc2SCC(=O)Nc2nc(-c3ccc(Cl)cc3)cs2)c1	2.2	104.8	0.93	2.0	98.2	4.6	·	·	·
COc1ccc(NS(=O)(=O)c2cc([N+](=O)[O-])ccc2N/N=C\c2c(C)[nH]c3ccccc23)cc1	-28.3	121.7	1.02	-3.0	102.7	·	·	·	·
COc1ccccc1NC(CC(=O)c1ccccc1)C(=O)OCC(=O)c1ccc(F)cc1 (stereo not drawn)	24.5	79.8	1.22	-69.4	160.9*	89.2	185.2*	127.4	102.4
CC(=O)/C=C(\C)Nc1ccc(-c2cnc(-c3ccccc3)o2)cc1	24.2	85.5	4.8*	-87.6	180.1*	98.7	186.3*	108.7	94.1
CCC(=O)Nc1nc(-c2ccc3c(c2)OCCO3)cs1	1.3	102.9	7.13*	-58.1	152.7*	146.6*	212.4*	144.9*	109.6
Cc1ccc2nc(SCn3nnc4ccccc4c3=O)[nH]c2c1	-24.0	124.1	3.77*	-70.1	163.2*	175.0*	180.0*	119.5	129.2*
CCN(CC)C(=O)CSc1nc(-c2ccc(C)cc2)nc2c1COC(C)(C)C2	1.7	98.7	0.65	-6.8	106.2	-4.5	·	·	·
c1cncc(-c2nc3cc4ccccc4cc3[nH]2)c1	13.3	93.8	2.91	-62.2	155.9*	154.3*	226.0*	125.7	103.2
CS(=O)(=O)N1N=C(c2ccc(Br)cc2)CC1c1ccc2c(c1)OCO2 (stereo not drawn)	-4.2	113.7	5.45*	-60.7	154.6*	111.0	202.9*	135.5*	124.7*
CCc1cc2c(=O)c(-c3ccc4c(c3)OCCO4)coc2cc1OS(C)(=O)=O	-5.5	107.6	2.28	-61.9	155.8*	86.9	159.7*	137.3*	117.1*
Brc1ccccc1/C=N/Nc1ccc2ccccc2n1	-24.7	127.8	9.44*	-63.8	157.8*	118.7	190.7*	119.6	145.6*
Cc1c(C(=O)Nc2cccc([N+](=O)[O-])c2)csc1-c1ccccc1	-7.8	115.7	3.84*	-72.5	165.2*	194.4*	237.7*	127.5	139.4*
COc1ccc(NC(=O)/C(Cl)=C(/Cl)S(=O)(=O)Cc2ccccc2)cn1	-9.3	108.8	0.27	-137.0	170.3*	-76.9	160.1*	90.2	116.0*
Cc1cc(C(=O)CSc2nnc(-c3ccc(OC(F)F)cc3)o2)c(C)n1Cc1cccs1	1.8	100.7	1	0.7	99.4	-2.3	·	·	·
CN(C)c1ccc(C(=O)c2ccccc2)cc1	0.9	100.5	1.75	-21.3	119.6	64.7	·	·	·
O=C(Nc1cccc(F)c1)c1ccc(CSc2ccccc2)o1	-11.5	107.2	1.73	2.2	98.0	8.1	·	·	·
CCn1c(SCC(=O)NC(C)(C)C)nnc1-c1ccoc1C	-1.5	102.1	1.65	0.4	99.6	11.1	·	·	·
SMILES	STAT3 inh	STAT3 activator	NF-kB expr up	STAT1 blocker	STAT1 act	APP 5'UTR act	STAT1 activ conf	NFkB act	STAT3 act STAT1c
COc1ccc2c(c1OC)C(=O)OC2Nc1nc(-c2ccc(-c3ccccc3)cc2)cs1 (stereo not drawn)	-6.8	103.7	11.1*	-90.8	180.8*	178.8*	231.9*	134.6*	98.3
COC(=O)C(C)Sc1nc2c(cnn2-c2ccc(C)cc2)c(=O)[nH]1 (stereo not drawn)	2.4	102.2	1.25	6.0	94.5	4.7	·	·	·
Cc1ccc(/C=C(/C#N)C(=O)NC(C)c2ccccc2)o1 (stereo not drawn)	10.4	90.9	1.35	7.0	93.7	-21.9	·	·	·
CC(=O)Nc1ccc(Nc2nc(C)nc3c2oc2ccccc23)cc1	14.9	92.3	0.54	1.4	98.7	3.9	·	·	·
NC(=O)C1CCN(C(=O)Nc2ccccc2)CC1	0.8	101.9	0.92	-2.3	106.6	11.1	·	·	·
Cc1ccc(C(=O)Nc2ccncc2)o1	9.3	94.5	1.23	7.8	92.8	11.6	·	·	·
Cc1ccc2cc3cc(C(=O)N4CCCCC4C)oc3nc2c1 (stereo not drawn)	34.8	72.8	3.51*	-72.2	165.7*	196.6*	216.5*	135.6*	105.0
Cc1ccc(C2=NN(S(C)(=O)=O)C(c3ccc4c(c3)OCO4)C2)cc1 (stereo not drawn)	-13.5	109.0	10.4*	-124.6	210.9*	139.4*	256.5*	141.3*	140.0*
COCC(=O)Nc1c(C(=O)Nc2ccc3c(c2)OCCO3)oc2ccccc12	3.3	102.2	2.36	-87.5	176.1*	195.4*	176.4*	139.8*	104.0
CCc1c(C)c2ccc(OCC(=O)N(C)C)c(C)c2oc1=O	15.7	89.8	1.33	3.1	97.1	5.0	·	·	·
c1ccc(Cn2c(-c3ccco3)nc3nc4ccccc4nc32)cc1	2.9	101.8	2.14	-57.5	152.3*	61.4	158.2*	126.9	115.2*
CC1=C(C)/C(=N\OS(=O)(=O)c2ccc(C)cc2)C=CC1=O	-9.7	112.0	1.85	1.5	98.6	-90.4	·	·	·
O=C(Cc1ccccc1)Nc1cccc(-c2nc3ncccc3o2)c1	25.4	82.2	1.08	4.8	95.6	-7.9	·	·	·
O=[N+]([O-])c1ccc2nc(-c3ccc(Cl)cc3)[nH]c2c1	-13.7	108.8	1.15	-55.4	155.3*	156.3*	205.9*	132.9	102.2

Source: PubChem
